Six compounds from ChEMBL document CHEMBL1131478 (J Med Chem, 1998) can be followed below.

Series [1] in a line: Maximum plasma concentration (Cmax) after p.o. administration of 200 mg/kg in mice. In kind it is ADME, organism-based. Further details: dose 200 mg/kg, route oral. As to conditions: mouse, po. In outline:
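Single 200 mg/kg oral dose in mice, given in 0.5% methyl cellulose. Blood drawn at various time points. Plasma drug extracted with CH3CN and quantified by reverse-phase C18 HPLC using a CH3CN gradient with 0.1% TFA. Peak plasma level taken as Cmax.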

The target of series [2] is Angiotensin-converting enzyme (Homo sapiens, UniProt P12821). The series is described as follows: Inhibitory activity against Angiotensin I converting enzyme.
The next series concerns the target T1, Matrilysin (Homo sapiens, UniProt P09237).
T1 sequence (P09237 whole entry): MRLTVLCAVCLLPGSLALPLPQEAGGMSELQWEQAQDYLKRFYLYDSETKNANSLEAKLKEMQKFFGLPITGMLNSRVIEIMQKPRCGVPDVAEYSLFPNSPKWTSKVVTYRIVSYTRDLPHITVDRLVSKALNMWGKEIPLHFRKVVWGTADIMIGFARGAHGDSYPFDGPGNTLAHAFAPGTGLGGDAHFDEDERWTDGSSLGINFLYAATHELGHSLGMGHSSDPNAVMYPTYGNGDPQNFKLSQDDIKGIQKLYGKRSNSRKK
Description: Inhibitory activity against Matrix metalloprotease-7.

The target of series [3] is Matrix metalloproteinase-9 (Homo sapiens, UniProt P14780). The series is described as follows: Inhibitory activity against human gelatinase B (Matrix metalloprotease-9).
Another series deals with Stromelysin-1 (Homo sapiens, UniProt P08254). The series is described as follows: Inhibitory activity against Matrix metalloprotease-3. In a few lines:
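Enzyme and DMSO inhibitor were preincubated 30 min at room temperature in 50 mM Tris-Cl/10 mM CaCl2/0.2 M NaCl/0.02% NaN3/0.05% Brij-35, pH 7.5. Substrate MOAc-Arg-Pro-Lys-Pro-Val-Glu-Nva-Trp-Arg-Lys(Dnp)NH2 (added as 25 μM solution) then reacted 90 min.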

For series [4], the target named is 72 kDa type IV collagenase (Homo sapiens, UniProt P08253). The series is described as follows: Inhibitory activity against human gelatinase A (matrix metalloprotease-2 MMP2).
The target of a further series is T2, Interstitial collagenase (Homo sapiens, UniProt P03956).
T2 sequence (P03956 whole entry): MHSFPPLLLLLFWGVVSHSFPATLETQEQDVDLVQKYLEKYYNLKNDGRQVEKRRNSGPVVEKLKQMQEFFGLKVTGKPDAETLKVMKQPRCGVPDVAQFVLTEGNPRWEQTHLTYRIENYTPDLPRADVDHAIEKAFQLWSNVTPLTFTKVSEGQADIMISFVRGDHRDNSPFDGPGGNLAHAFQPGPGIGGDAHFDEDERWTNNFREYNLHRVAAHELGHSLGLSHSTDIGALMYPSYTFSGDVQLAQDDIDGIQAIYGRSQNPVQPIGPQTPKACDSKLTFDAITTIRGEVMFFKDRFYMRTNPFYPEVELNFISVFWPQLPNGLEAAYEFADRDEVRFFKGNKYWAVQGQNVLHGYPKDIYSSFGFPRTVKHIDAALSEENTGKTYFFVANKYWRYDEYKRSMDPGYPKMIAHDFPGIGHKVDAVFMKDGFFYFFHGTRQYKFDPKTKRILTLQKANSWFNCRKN
The series is described as follows: Inhibitory activity against Matrix metalloprotease-1. In outline:
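Commercial enzyme diluted in Tris/CaCl2/NaCl/Brij-35 buffer. Enzyme (about 0.2 unit/mL) and DMSO inhibitor were preincubated 30 min at room temperature with ABD-F (added as 2 mM) in 25 mM HEPES-NaOH/5 mM CaCl2, pH 7.0. Thiopeptide substrate Ac-Pro-Leu-Gly-SCH(CH2CH(CH3)2)CO-Leu-Gly-OEt (1.25 mM stock) was then added for 3 h at 37 °C. Reaction quenched with 3% acetic acid. Fluorescence read at ex 360/em 530 nm.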

The next series has as its target T3, Neprilysin (Rattus norvegicus, UniProt P07861).
T3 sequence (P07861 whole entry): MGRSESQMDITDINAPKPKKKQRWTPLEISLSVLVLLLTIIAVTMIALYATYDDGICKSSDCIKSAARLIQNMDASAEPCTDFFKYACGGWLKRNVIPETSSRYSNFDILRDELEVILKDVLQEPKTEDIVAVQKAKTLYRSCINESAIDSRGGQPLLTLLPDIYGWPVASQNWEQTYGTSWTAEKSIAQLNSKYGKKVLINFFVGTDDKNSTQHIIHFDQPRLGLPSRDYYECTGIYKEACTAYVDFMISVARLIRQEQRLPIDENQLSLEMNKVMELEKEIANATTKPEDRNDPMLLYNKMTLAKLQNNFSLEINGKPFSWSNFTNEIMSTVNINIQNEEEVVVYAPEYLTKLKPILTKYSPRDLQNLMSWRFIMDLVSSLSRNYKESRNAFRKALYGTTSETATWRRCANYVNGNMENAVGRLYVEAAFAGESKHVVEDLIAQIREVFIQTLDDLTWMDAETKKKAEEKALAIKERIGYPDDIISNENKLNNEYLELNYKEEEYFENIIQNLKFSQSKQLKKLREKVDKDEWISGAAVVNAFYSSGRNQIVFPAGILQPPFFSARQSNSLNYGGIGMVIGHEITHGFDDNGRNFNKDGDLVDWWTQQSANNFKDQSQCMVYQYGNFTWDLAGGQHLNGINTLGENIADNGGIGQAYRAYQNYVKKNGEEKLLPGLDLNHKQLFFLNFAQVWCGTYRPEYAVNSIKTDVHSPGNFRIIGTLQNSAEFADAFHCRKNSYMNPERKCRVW
Description: Inhibitory activity against neutral endopeptidase (NEP).

For series [5], the target named is T4, Endothelin-converting enzyme 1 (Homo sapiens, UniProt P42892).
T4 sequence (P42892 whole entry): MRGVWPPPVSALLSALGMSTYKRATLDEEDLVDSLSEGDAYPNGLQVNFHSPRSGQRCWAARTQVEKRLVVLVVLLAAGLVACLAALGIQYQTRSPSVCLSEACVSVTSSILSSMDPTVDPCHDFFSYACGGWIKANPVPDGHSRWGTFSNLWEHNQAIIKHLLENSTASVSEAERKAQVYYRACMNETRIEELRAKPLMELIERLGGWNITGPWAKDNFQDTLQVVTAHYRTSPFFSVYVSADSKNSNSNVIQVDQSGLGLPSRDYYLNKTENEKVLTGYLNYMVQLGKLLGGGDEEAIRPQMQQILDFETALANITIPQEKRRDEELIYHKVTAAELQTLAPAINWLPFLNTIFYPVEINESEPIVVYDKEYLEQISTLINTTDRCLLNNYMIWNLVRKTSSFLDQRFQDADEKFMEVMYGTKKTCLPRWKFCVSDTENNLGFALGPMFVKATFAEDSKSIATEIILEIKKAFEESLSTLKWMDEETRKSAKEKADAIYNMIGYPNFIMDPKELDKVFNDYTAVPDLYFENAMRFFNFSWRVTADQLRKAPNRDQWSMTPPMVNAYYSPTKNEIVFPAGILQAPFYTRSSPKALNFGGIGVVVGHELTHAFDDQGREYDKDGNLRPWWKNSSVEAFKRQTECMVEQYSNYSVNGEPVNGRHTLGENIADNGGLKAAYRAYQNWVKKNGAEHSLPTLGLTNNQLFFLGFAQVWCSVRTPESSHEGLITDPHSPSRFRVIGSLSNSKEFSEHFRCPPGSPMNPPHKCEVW
Description: Inhibitory activity against endothelin converting enzyme (ECE).

For series [6], the target named is T4, Endothelin-converting enzyme 1. The series is described as follows: Inhibitory activity against Endothelin-converting enzyme (ECE).

A word on the Cmax: it is the peak of the concentration-time curve. The term IC50 denotes the concentration that gives 50% inhibition. A higher IC50 goes with weaker potency.

Chain of Angiotensin-converting enzyme (P12821 whole entry): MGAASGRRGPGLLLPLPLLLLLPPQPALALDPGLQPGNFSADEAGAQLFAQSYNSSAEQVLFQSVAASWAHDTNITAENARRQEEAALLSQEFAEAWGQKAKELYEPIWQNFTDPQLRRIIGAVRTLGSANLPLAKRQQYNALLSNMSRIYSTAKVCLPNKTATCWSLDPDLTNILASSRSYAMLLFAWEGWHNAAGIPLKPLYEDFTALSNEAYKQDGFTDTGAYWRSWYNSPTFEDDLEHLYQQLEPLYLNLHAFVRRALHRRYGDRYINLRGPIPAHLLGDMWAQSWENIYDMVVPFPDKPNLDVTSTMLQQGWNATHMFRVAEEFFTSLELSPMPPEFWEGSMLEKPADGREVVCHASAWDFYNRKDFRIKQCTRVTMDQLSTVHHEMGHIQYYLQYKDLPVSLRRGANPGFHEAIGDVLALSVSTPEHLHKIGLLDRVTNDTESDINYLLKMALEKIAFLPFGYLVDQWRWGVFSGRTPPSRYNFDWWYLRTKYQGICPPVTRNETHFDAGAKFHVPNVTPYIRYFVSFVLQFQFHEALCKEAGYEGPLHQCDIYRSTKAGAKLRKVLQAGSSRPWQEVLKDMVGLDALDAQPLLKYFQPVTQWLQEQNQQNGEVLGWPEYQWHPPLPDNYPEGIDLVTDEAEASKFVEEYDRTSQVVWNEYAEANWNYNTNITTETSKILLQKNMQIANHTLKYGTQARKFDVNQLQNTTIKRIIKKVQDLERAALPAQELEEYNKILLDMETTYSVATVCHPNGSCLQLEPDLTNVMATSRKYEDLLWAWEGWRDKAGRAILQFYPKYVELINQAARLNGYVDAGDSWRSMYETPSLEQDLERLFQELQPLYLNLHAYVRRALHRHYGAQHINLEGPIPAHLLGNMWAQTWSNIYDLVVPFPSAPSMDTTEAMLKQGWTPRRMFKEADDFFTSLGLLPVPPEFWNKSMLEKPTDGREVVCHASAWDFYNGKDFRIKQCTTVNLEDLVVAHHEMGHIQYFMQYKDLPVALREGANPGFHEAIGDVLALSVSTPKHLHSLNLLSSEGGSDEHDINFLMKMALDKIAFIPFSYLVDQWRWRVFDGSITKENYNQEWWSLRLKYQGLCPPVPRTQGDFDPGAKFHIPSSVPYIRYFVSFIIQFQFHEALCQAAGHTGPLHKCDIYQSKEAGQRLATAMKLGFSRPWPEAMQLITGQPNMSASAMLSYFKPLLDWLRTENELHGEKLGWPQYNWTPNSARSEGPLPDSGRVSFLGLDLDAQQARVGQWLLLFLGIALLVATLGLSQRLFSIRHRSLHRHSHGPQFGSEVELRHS
Chain of Stromelysin-1 (P08254 whole entry): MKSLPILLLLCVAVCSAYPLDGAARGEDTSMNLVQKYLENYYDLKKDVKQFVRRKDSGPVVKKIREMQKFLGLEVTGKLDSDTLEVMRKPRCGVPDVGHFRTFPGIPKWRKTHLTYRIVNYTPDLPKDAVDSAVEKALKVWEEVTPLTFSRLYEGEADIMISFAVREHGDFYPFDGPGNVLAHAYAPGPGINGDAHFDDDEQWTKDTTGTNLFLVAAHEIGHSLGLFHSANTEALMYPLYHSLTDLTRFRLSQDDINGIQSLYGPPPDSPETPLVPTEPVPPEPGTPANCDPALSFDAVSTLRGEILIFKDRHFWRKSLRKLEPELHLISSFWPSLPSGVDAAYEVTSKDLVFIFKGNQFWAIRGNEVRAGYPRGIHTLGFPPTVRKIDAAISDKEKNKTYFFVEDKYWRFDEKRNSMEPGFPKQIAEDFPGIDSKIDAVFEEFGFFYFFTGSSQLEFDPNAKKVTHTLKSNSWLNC
Chain of Matrix metalloproteinase-9 (P14780 whole entry): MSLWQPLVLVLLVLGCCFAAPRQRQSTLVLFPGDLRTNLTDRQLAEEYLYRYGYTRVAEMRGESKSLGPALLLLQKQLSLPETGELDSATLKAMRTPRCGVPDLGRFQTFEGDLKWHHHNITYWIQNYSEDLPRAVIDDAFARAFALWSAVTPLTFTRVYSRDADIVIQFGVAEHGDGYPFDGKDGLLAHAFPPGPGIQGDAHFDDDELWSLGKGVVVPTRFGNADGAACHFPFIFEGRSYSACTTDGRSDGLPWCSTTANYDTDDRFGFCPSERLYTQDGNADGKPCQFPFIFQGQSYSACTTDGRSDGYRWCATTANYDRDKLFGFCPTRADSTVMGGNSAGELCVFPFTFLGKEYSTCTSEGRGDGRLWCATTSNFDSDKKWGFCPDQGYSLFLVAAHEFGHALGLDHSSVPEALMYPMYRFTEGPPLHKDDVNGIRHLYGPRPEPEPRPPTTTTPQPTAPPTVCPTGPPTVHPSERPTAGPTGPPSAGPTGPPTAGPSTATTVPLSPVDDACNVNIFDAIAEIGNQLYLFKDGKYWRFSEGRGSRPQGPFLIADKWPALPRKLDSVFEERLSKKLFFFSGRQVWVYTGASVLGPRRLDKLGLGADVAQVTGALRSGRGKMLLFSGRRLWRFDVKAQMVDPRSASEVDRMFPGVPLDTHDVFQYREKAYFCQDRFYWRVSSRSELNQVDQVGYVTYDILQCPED
Chain of 72 kDa type IV collagenase (P08253 whole entry): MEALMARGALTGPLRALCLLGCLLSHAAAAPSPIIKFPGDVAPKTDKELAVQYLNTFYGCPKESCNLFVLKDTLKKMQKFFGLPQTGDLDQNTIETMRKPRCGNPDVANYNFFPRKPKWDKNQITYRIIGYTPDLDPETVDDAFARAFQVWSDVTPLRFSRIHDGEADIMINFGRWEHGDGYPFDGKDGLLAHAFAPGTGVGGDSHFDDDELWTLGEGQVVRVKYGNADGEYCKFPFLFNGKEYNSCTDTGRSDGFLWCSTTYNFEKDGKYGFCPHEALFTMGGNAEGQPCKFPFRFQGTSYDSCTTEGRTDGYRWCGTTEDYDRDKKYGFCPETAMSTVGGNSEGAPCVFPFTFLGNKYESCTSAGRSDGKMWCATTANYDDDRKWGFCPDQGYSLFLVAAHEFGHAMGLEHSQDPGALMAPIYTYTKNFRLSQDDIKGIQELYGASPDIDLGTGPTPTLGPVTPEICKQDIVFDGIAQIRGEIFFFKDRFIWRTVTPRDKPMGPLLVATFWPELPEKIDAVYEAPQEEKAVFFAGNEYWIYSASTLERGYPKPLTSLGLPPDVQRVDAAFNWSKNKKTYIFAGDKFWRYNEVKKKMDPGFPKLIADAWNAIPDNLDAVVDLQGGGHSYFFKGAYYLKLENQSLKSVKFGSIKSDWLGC

For `CSc1ccc(-c2ccc(S(=O)(=O)N[C@@H](C(=O)O)C(C)C)cc2)cc1`, the highest level in series [1] (Cmax) was 189 µM. In addition, the IC50 in series [2] is greater than 1000 nM; against Matrilysin, greater than 1000 nM; in series [3], 40 nM; against Stromelysin-1, greater than 1000 nM; in series [4], 23 nM; against Interstitial collagenase, greater than 1000 nM. Also, the 50% inhibitory concentration (IC50) (against Neprilysin; in series [5]) was greater than 1000 nM in each case.
On to `CSc1ccc(-n2nnc(-c3ccc(S(=O)(=O)N[C@@H](C(=O)O)C(C)C)cc3)n2)cc1`, for which the concentration in series [1] peaked (Cmax) at 47.7 µM. The IC50 in [2] is greater than 1000 nM; at Matrilysin, greater than 1000 nM; against Stromelysin-1 it was greater than 1000 nM; in [4], 13 nM; at Interstitial collagenase, greater than 1000 nM; against Neprilysin, greater than 1000 nM. The compound also showed a half-inhibitory concentration (IC50) in [5] greater than 1000 nM.
For `O=C(O)[C@@H](Cc1c[nH]c2ccccc12)NS(=O)(=O)c1ccc(-c2nnn(-c3ccccc3)n2)cc1`, the IC50 in series [2] was greater than 1000 nM; in series [6] it was greater than 1000 nM; against Matrilysin, greater than 1000 nM; in series [3], 32 nM; on Stromelysin-1 it was greater than 1000 nM; in series [4] it was 19 nM. For the same compound, the IC50 at Interstitial collagenase and at Neprilysin was greater than 1000 nM throughout.
Consider `O=C(Nc1ccc(S(=O)(=O)N[C@H](Cc2c[nH]c3ccccc23)C(=O)O)cc1)c1ccc(Br)cc1`, for which the concentration in [1] peaked (Cmax) at 0.2 µM. Moreover, the IC50 is greater than 1000 nM in series [2]; greater than 1000 nM on Matrilysin; greater than 1000 nM on Stromelysin-1; 2.6 nM in series [4]; greater than 1000 nM at Interstitial collagenase; greater than 1000 nM at Neprilysin. The half-maximal inhibitory concentration (IC50) in series [5] is greater than 1000 nM.
Compound `Cc1ccc(-c2ccc(S(=O)(=O)N[C@H](Cc3c[nH]c4ccccc34)C(=O)O)s2)cc1` registered a Cmax in [1] of 252 µM. Moreover, the IC50 is greater than 1000 nM in series [2]; greater than 1000 nM in series [6]; greater than 1000 nM on Matrilysin; 61 nM in [3]; greater than 1000 nM on Stromelysin-1; 10 nM in series [4]. Further, the IC50 at Interstitial collagenase and against Neprilysin was greater than 1000 nM in each case.
For the compound `Cc1ccc(C#Cc2ccc(S(=O)(=O)N[C@H](Cc3c[nH]c4ccccc34)C(=O)O)s2)cc1` [S-3304], in [1], the concentration peaked (Cmax) at 204 µM. Besides, the half-inhibitory concentration (IC50) in series [2] is greater than 1000 nM; on Matrilysin, greater than 1000 nM; in series [3] it was 23 nM; at Stromelysin-1 it was greater than 1000 nM; against Interstitial collagenase, greater than 1000 nM; at Neprilysin it was greater than 1000 nM. In series [5], this compound gave a half-maximal inhibitory concentration (IC50) greater than 1000 nM.
